According to ChEMBL document CHEMBL1139344, “Antagonists of the human A(2A) adenosine receptor. 4. Design, synthesis, and preclinical evaluation of 7-aryltriazolo[4,5-d]pyrimidines” (J Med Chem, 2009):
Converted amounts (≈) assume the structure as drawn. The source made the active and inactive calls. The rule behind the calls is not given here.

Legend:
Adenosine receptor A2a = Adenosine receptor A2a (Homo sapiens, UniProt P29274); test: Displacement of radioligand from human recombinant adenosine A2A receptor at 21 degC after 90 mins by cell-based microplate scintillation counting
Adenosine receptor A1 = biological target: T1, Adenosine receptor A1 (Homo sapiens, UniProt P30542); test: Displacement of radioligand from human recombinant adenosine A1 receptor at 21 degC after 90 mins by cell-based microplate scintillation counting
T1 sequence (P30542 whole entry): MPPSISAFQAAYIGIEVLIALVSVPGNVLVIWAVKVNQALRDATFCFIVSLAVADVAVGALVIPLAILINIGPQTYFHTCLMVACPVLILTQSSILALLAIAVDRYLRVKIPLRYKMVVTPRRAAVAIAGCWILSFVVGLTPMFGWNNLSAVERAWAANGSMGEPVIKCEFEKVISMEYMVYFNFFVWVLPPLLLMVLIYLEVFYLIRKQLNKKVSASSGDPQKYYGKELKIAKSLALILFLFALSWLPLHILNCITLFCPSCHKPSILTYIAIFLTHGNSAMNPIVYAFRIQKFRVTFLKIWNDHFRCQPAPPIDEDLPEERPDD

Adenosine receptor A3 = biological target: T2, Adenosine receptor A3 (Homo sapiens, UniProt P0DMS8); test: Displacement of radioligand from human recombinant adenosine A3 receptor at 21 degC after 60 mins by cell-based microplate scintillation counting
T2 sequence (P0DMS8 whole entry): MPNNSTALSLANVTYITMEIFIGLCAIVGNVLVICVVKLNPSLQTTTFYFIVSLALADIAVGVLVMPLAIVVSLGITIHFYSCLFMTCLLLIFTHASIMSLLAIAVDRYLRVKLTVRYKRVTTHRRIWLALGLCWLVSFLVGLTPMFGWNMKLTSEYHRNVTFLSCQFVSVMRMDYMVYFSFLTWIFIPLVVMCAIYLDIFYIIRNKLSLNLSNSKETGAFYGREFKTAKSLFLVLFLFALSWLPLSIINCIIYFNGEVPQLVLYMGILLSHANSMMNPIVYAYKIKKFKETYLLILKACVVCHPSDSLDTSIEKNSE

Adenosine receptor A2b = biological target: T3, Adenosine receptor A2b (Homo sapiens, UniProt P29275); test: Displacement of radioligand from human recombinant adenosine A2B receptor at 21 degC after 60 mins by cell-based microplate scintillation counting
T3 sequence (P29275 whole entry): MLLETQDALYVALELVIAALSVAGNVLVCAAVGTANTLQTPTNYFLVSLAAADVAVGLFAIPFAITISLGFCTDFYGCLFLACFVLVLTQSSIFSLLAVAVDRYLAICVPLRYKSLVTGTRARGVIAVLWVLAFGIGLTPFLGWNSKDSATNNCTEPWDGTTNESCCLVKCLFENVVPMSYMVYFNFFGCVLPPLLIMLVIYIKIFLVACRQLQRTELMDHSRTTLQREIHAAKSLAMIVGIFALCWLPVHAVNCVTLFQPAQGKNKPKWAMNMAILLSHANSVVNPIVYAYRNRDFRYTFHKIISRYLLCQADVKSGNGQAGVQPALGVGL

Mus musculus = test: Reversal of haloperidol-induced hypolocomotion in TO mouse assessed as time spent for locomotor activity at 30 mg/kg, po administered 15 mins prior and measured for 60 mins; format: functional, organism-based; set-up: dose 30 mg/kg
[1] = Aqueous solubility in phosphate buffered saline; format: physicochemical
Liver microsomes = test: Metabolic stability in rat liver microsomes after 30 mins; format: ADME, Microsome; details: 0.5 h
How it was run: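 Turnover by rodent liver microsomes measured as percent turnover after 30 min.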

Rattus norvegicus = test: Reversal of haloperidol-induced hypolocomotion in Sprague-Dawley rat assessed as time spent for locomotor activity at 30 mg/kg, po administered 120 mins prior and measured for 60 mins; format: functional, organism-based; set-up: dose 30 mg/kg

Adenosine receptor A2a, sequence (P29274 whole entry): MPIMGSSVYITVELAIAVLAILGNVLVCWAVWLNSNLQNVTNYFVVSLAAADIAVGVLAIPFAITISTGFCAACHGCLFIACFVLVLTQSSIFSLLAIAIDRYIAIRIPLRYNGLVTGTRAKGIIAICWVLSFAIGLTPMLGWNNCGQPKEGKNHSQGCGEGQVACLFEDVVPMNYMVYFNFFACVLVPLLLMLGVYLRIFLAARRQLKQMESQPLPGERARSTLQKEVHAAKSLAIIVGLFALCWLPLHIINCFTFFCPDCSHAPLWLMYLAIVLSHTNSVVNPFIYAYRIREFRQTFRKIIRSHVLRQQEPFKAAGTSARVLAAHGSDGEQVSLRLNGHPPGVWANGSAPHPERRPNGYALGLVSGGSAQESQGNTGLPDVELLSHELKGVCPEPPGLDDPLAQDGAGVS

SMILES | Ki (Adenosine receptor A2a) [nM] | Ki (Adenosine receptor A1) [nM] | Ki (Adenosine receptor A3) [nM] | Ki (Adenosine receptor A2b) [nM] | Activity (Mus musculus) | solubility [1] [µM] | Stability (Liver microsomes) | Activity (Rattus norvegicus)
Nc1nc(-c2ccco2)c2nnn(Cc3cccc(O)c3)c2n1 | 4 | 314 | 491 | 10 |  |  |  | 
Nc1nc(-c2ccco2)c2nnn(Cc3ccc(N)c(F)c3)c2n1 | 0.7 | 120 | 1070 | 43 |  |  |  | 
N#Cc1ccc(Cn2nnc3c(-c4ccco4)nc(N)nc32)cc1 | 73 | 738 | 1050 | 885 | inactive | 30 (≈ 9.52 µg/mL) | Stable | inactive
CC(C)NC(=O)c1cccc(Cn2nnc3c(-c4ccco4)nc(N)nc32)c1 | 10.8 | 733 | 530 | 593 | inactive | 30 (≈ 11.3 µg/mL) | Stable | inactive
COc1ccccc1Cn1nnc2c(-c3ccco3)nc(N)nc21 | 5.4 | 319 | 340 | 741 |  |  |  | 
Nc1nc(-c2ccco2)c2nnn(Cc3ccccc3F)c2n1 | 2.7 | 105 | 440 | 109 | inactive | 30 (≈ 9.31 µg/mL) | Stable | inactive
Nc1nc(-c2ccco2)c2nnn(CC3CCCCC3)c2n1 | 8.5 | 230 | 1140 | 634 |  |  |  | 
Nc1nc(-c2nccs2)c2nnn(Cc3ccccc3F)c2n1 | 8.5 | 553 | 2200 | 271 | inactive | 30 (≈ 9.82 µg/mL) |  | inactive
Nc1nc(-c2ccco2)c2nnn(Cc3ccc4[nH]nnc4c3)c2n1 | 11.9 | 291 | 3010 | 134 |  |  |  | 
Nc1ccc(Cn2nnc3c(-c4ccco4)nc(N)nc32)c(F)c1 | 3.5 | 190 | 685 | 23 |  |  |  | 
CC(=O)Nc1ccc(Cn2nnc3c(-c4ccco4)nc(N)nc32)cc1 | 116 | 2530 | 2380 | 443 |  |  |  | 
Nc1nc(-c2ccco2)c2nnn(Cc3ccc(N)c(O)c3)c2n1 | 1.6 | 249 | 1360 | 84 |  |  |  | 
Nc1nc(-c2cccs2)c2nnn(Cc3ccccc3F)c2n1 | 8.2 | 154 | 871 | 248 |  |  |  | 
Cc1ccccc1Cn1nnc2c(-c3ccco3)nc(N)nc21 | 3 | 183 | 341 | 282 | inactive | 30 (≈ 9.19 µg/mL) | Stable | inactive
Nc1nc(-c2ccco2)c2nnn(Cc3cccc([N+](=O)[O-])c3)c2n1 | 3.7 | 231 | 844 | 646 | inactive | 30 (≈ 10.1 µg/mL) | Stable | inactive
Nc1nc(-c2ccco2)c2nnn(Cc3cccc(C(F)(F)F)c3)c2n1 | 2.2 | 100 | 736 | 259 |  |  |  | 
Nc1nc(-c2ccco2)c2nnn(Cc3ccco3)c2n1 | 8.8 | 77 | 240 | 192 |  |  |  | 
N#Cc1cccc(Cn2nnc3c(-c4ccco4)nc(N)nc32)c1 | 3.9 | 132 | 693 | 630 |  |  |  | 
Nc1nc(-c2ccco2)c2nnn(Cc3cnccn3)c2n1 | 122 | 1170 | 2220 | 1140 |  |  |  | 
COC(=O)c1cccc(Cn2nnc3c(-c4ccco4)nc(N)nc32)c1 | 4.1 | 105 | 1170 | 907 |  | 30 (≈ 10.5 µg/mL) | Stable | 
